Measured values as given in ChEMBL document CHEMBL3102854, “Design, synthesis and in vitro cytotoxicity evaluation of 5-(2-carboxyethenyl)isatin derivatives as anticancer agents” (Bioorg Med Chem Lett, 2014).

How the values were obtained:
K562 [1] = assay: Cytotoxicity against human K562 cells after 48 hrs by MTT assay; type: functional, cell-based; conditions: K562, 48 h
In short: (§1)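 Cells seeded at 5 × 10⁴ cells/mL and allowed to settle 2 h (K562) or overnight (HepG2, HT-29). Compound in DMSO added, then 48 h further culture. Viability read by MTT with a microplate reader, normalized to DMSO-treated controls set as 100%. IC₅₀ obtained by nonlinear regression; each compound measured three times.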

HT-29 = assay: Cytotoxicity against human HT-29 cells after 48 hrs by MTT assay; type: functional, cell-based; conditions: HT-29, 48 h; in short: as §1
HepG2 = assay: Cytotoxicity against human HepG2 cells after 48 hrs by MTT assay; type: functional, cell-based; conditions: HepG2, 48 h; in short: as §1
K562 [2] = assay: Induction of apoptosis in human K562 cells at 30 nM after 12 hrs using annexin V-FITC and propidium iodide staining by flow cytometric analysis relative to control; type: functional
In short: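 K562 cells cultured without or with 30 nM compound for 12 h. 1 × 10⁶ cells resuspended in binding buffer containing annexin V-FITC and propidium iodide and incubated 15 min. Further binding buffer added, then cells analysed by flow cytometry for phosphatidylserine exposure.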

Row | SMILES | IC50 (K562 [1]) [µM] | IC50 (HT-29) [µM] | IC50 (HepG2) [µM] | Activity (K562 [2]) [%]
1 | COC(=O)/C=C/c1ccc2c(c1)C(=O)C(=O)N2Cc1cc(C)cc(C)c1 | 0.04 | 0.07 | 0.15 | –
2 | COC(=O)/C=C/c1ccc2c(c1)C(=O)C(=O)N2Cc1ccc(Cl)c(Cl)c1 | 0.06 | 0.21 | 0.16 | –
3 | COC(=O)/C=C/c1cccc2c1N(Cc1ccc(OC)cc1)C(=O)C2=O | 4.13 | > 10 | > 10 | –
4 | CC(C)(C)OC(=O)/C=C/c1ccc2c(c1)C(=O)C(=O)N2Cc1ccc(Br)cc1 | 0.29 | 0.73 | 2.05 | –
5 | COC(=O)/C=C/c1ccc2c(c1)/C(=N/O)C(=O)N2Cc1ccc(OC)cc1 | 2.11 | 4.94 | 3.56 | –
6 | COC(=O)/C=C/c1ccc2c(c1)C(O)C(=O)N2Cc1ccc(Br)cc1 (stereo not given) | 0.26 | 0.66 | 0.67 | –
7 | NC(=O)/C=C/c1ccc2c(c1)C(=O)C(=O)N2Cc1ccc(Br)cc1 | 0.3 | 0.55 | > 10 | –
8 | COC(=O)/C=C/c1ccc2c(c1)N(Cc1ccc(OC)cc1)C(=O)C2=O | 4.86 | > 10 | > 10 | –
9 | O=C1C(=O)N(Cc2ccc(Br)cc2)c2ccc(/C=C/C(=O)N3CCOCC3)cc21 | 1.38 | 4.59 | 7.79 | –
10 | COC(=O)/C=C/c1ccc2c(c1)C(=O)C(=O)N2Cc1ccc2ccccc2c1 | 0.04 | 0.1 | 0.09 | –
11 | COC(=O)/C=C/c1ccc2c(c1)C(=O)C(=O)N2Cc1ccc(C)cc1 | 0.04 | 0.03 | 0.04 | –
12 | COC(=O)/C=C/c1ccc2c(c1)CC(=O)N2Cc1ccc(Br)cc1 | 3.16 | > 10 | > 10 | –
13 | O=C1Nc2ccc(Cl)cc2C1=O | > 10 | > 10 | > 10 | –
14 | O=C1Nc2ccc(F)cc2C1=O [5-FLUOROISATIN] | > 10 | > 10 | > 10 | –
15 | CCN1C(=O)C(=O)c2cc(/C=C/C(=O)OC)ccc21 | 0.17 | 0.21 | 0.4 | –
16 | COC(=O)/C=C/c1ccc2c(c1)C(=O)C(=O)N2Cc1ccc(Br)cc1 | 0.006 | 0.03 | 0.04 | 32.2
17 | O=C(/C=C/c1ccc2c(c1)C(=O)C(=O)N2Cc1ccc(Br)cc1)OCCO | 0.05 | 0.68 | 3.66 | –
18 | COC(=O)/C=C/c1ccc2c(c1)C(=O)C(=O)N2Cc1ccc(C(F)(F)F)cc1 | 0.04 | 0.04 | 0.07 | –
19 | COC(=O)/C=C/c1ccc2c(c1)C(=O)C(=O)N2CCOc1ccccc1 | 0.06 | 0.2 | 0.21 | –
20 | COC(=O)/C=C/c1ccc2c(c1)C(=O)C(=O)N2Cc1ccccc1 | 0.04 | 0.07 | 0.04 | –
21 | COc1ccc(CN2C(=O)C(=O)c3cc(/C=C/C(=O)N4CCOCC4)ccc32)cc1 | 0.72 | 4.24 | 7.38 | –
22 | CCOC(=O)/C=C/c1ccc2c(c1)C(=O)C(=O)N2Cc1ccc(Br)cc1 | 0.03 | 0.05 | 0.29 | –
23 | COc1ccc(CN2C(=O)C(=O)c3cc(/C=C/C(=O)OC(C)(C)C)ccc32)cc1 | 0.05 | 0.48 | 0.62 | –
24 | O=C1Nc2ccc(Br)cc2C1=O | > 10 | > 10 | > 10 | –
25 | COC(=O)/C=C/c1ccc2c(c1)C(=O)C(=O)N2Cc1ccc(C#N)cc1 | 0.03 | 0.05 | 0.05 | –
26 | COC(=O)/C=C/c1ccc2c(c1)C(=O)C(=O)N2Cc1cccc(Br)c1 | 0.03 | 0.24 | 0.17 | –

Row | SMILES | IC50 (K562 [1]) [µM] | IC50 (HT-29) [µM] | IC50 (HepG2) [µM] | Activity (K562 [2]) [%]
27 | COc1ccc2c(c1)C(=O)C(=O)N2 [5-METHOXYISATIN] | > 10 | > 10 | > 10 | –
28 | CCOC(=O)/C=C/c1ccc2c(c1)C(=O)C(=O)N2Cc1ccc(OC)cc1 | 0.01 | 0.06 | 0.09 | –
29 | COC(=O)/C=C/c1ccc2c(c1)C(=O)C(=O)N2Cc1ccc(OC)cc1 | 0.003 | 0.03 | 0.03 | 37.2
30 | CC[C@@]1(O)C(=O)OCc2c1cc1n(c2=O)Cc2cc3ccccc3nc2-1 [CAMPTOTHECIN] | 0.04 | 0.06 | 0.05 | –
31 | COc1ccc(CN2C(=O)C(=O)c3cc(/C=C/C(=O)OCCO)ccc32)cc1 | 0.04 | 0.55 | 0.86 | –
32 | O=C1Nc2ccccc2C1=O [ISATIN] | > 10 | > 10 | > 10 | –
33 | CCCCc1ccc2c(c1)C(=O)C(=O)N2 | > 10 | > 10 | > 10 | –
34 | COC(=O)/C=C/c1ccc2c(c1)C(=O)C(=O)N2Cc1ccccc1Br | 0.07 | 0.24 | 0.26 | –
35 | COC(=O)/C=C/c1ccc2c(c1)C1(OCCO1)C(=O)N2Cc1ccc(OC)cc1 | 4.89 | > 10 | > 10 | –
36 | COC(=O)/C=C/c1ccc2c(c1)C(=O)C(=O)N2Cc1ccc(Cl)cc1 | 0.03 | 0.06 | 0.04 | –
37 | COC(=O)/C=C/c1cccc2c1C(=O)C(=O)N2Cc1ccc(OC)cc1 | 0.35 | 3.12 | 5.49 | –
38 | COC(=O)/C=C/c1ccc2c(c1)C1(OCCO1)C(=O)N2Cc1ccc(Br)cc1 | 2.63 | 5.11 | 7.47 | –
39 | Cc1ccc2c(c1)C(=O)C(=O)N2 | > 10 | > 10 | > 10 | –
40 | COc1ccc(CN2C(=O)C(=O)c3cc(/C=C/C(=O)O)ccc32)cc1 | > 10 | > 10 | > 10 | –
41 | COc1ccc(CN2C(=O)C(=O)c3cc(/C=C/C(N)=O)ccc32)cc1 | 0.2 | 0.56 | 0.89 | –
42 | COC(=O)/C=C/c1ccc2c(c1)C(=O)C(=O)N2 | 0.22 | 0.27 | 0.37 | –
43 | CCCCOC(=O)/C=C/c1ccc2c(c1)C(=O)C(=O)N2Cc1ccc(OC)cc1 | 0.04 | 0.42 | 0.63 | –
44 | COC(=O)/C=C/c1ccc2c(c1)C(=O)C(=O)N2C | 0.34 | 0.3 | 0.53 | –
45 | O=C1C(=O)N(Cc2ccc(Br)cc2)c2ccc(/C=C/C(=O)N3CCCC3)cc21 | 1.71 | 4.42 | 6.3 | –
46 | COc1ccc(CN2C(=O)C(=O)c3cc(/C=C/C(=O)N4CCCC4)ccc32)cc1 | 0.46 | 5.23 | 7.81 | –
47 | COC(=O)/C=C/c1ccc2c(c1)C(O)C(=O)N2Cc1ccc(OC)cc1 (stereo not given) | 0.03 | 0.32 | 0.38 | –
48 | COC(=O)/C=C/c1ccc2c(c1)/C(=N/O)C(=O)N2Cc1ccc(Br)cc1 | 2.92 | 3.64 | 9.96 | –
49 | COC(=O)/C=C/c1ccc2c(c1)CC(=O)N2Cc1ccc(OC)cc1 | 0.99 | 3.72 | 9.17 | –
50 | CCCCOC(=O)/C=C/c1ccc2c(c1)C(=O)C(=O)N2Cc1ccc(Br)cc1 | 0.15 | 0.6 | 0.65 | –
51 | COC(=O)/C=C/c1ccc2c(c1)C(=O)C(=O)N2Cc1ccc(F)cc1 | 0.03 | 0.06 | 0.04 | –
